In the library only some 3.1% were active in any assay of this set; here they are far more common.
KCNQ1 block: inhibitors of human KCNQ1 channel, primary screen, cell-based, thallium flux, high-throughput; Potassium voltage-gated channel subfamily KQT member 1 (Homo sapiens), P51787; CHO-K1 KCNQ1, FluxOR thallium flux fluorescence; hits give high values; B-score at 10 µM; 1.3% of 310,000 active;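 active = compounds whose thallium flux B-score, printed positive for inhibition, exceeds three library SD while starting fluorescence stays within three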;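 note: channel opened by potassium depolarization with thallium stimulus after 20 min compound exposure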
KCNK3 block: human KCNK3 channel inhibitors, primary screen, CHO cells, FluxOR thallium flux, B-score | B-score at 10 µM | FluxOR fluorescence; hits give low values | 0.84% of 340,000 active | Potassium channel subfamily K member 3 (Homo sapiens), O14649;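 active = B-score under library mean minus 4 SD, starting fluorescence ratio at most library mean plus 5 SD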;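 note: more negative B-score means stronger inhibition of thallium flux through KCNK3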
KCNK9 block: KCNK9 potassium channel inhibitors, primary screen, HEK293 cells, thallium flux | 1.2% of 310,000 active | B-score at 10 µM | AID 488922, 2010 | Potassium channel subfamily K member 9 (Homo sapiens), Q9NPC2 | FluxOR thallium flux fluorescence; hits give low values;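 active = ratio B-score over 3 SD below the library mean, with starting fluorescence within 5 SD of its mean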;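 note: negative B-score means less thallium flux so channel inhibition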
Target sequence (Q9NPC2 whole entry, looked up): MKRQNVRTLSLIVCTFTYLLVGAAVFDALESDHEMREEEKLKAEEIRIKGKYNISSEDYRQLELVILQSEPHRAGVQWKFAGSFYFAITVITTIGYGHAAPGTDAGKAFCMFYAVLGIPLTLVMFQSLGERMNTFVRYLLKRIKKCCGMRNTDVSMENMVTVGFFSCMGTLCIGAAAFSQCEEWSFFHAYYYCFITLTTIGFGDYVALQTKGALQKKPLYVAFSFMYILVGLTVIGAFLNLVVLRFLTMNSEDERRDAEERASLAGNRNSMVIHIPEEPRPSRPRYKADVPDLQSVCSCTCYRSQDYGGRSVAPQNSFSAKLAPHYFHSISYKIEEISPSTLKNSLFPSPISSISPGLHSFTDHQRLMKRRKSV
KCNQ1 pot: potentiators or activators of KCNQ1 channel, primary screen, cell-based, thallium flux, high-throughput; AID 2648, 2010; CHO-K1 KCNQ1, thallium flux FluxOR fluorescence; hits give high values; 0.35% of 310,000 active; Potassium voltage-gated channel subfamily KQT member 1 (Homo sapiens), P51787; B-score at 10 µM;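 active = fluorescence ratio B-score, a plate-corrected score, at least three library SD, with initial intensity B-score within 5 SD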
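Assay system: CHO-K1 cells stably expressing KCNQ1; Medium: assay buffer with matched DMSO; Also added: K+/Tl+ depolarizing stimulus; Dosing: single dose; Timing: dye 90 min, compound 20 min, room temperature; Measured by: kinetic FluxOR thallium fluorescence, 10-s 1-Hz baseline, 110-s post-stimulus read; Read-out: peak-minus-minimum fluorescence over initial fluorescence, negative-control normalized, B-scored.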
hERG rescue: hERG rescue from dofetilide block, primary screen, cell-based, CHO-hERG, FluxOR thallium flux, dofetilide IC70. AID 1511, 2009. activation (rescue from dofetilide block), less the hit threshold, % at 10 µM. 0.51% of 310,000 active. Voltage-gated inwardly rectifying potassium channel KCNH2 (Homo sapiens), Q12809. dofetilide IC70 present;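 active = activation above the mean of controls blocked by dofetilide plus 5 SD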;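 note: thallium influx through hERG after potassium depolarization seen as dye fluorescence rise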
Each line names hits and unclear results; the compound was inactive in the other large screens.

CC(C)[C@H](NC(=O)OC(C)(C)C)c1nnc(SCC(=O)Nc2ccc(Br)cc2)o1	KCNQ1 block 6
O=C(NN1C(=O)/C(=C/c2ccc(O)c([N+](=O)[O-])c2)SC1=S)c1ccccc1Cl	KCNQ1 block 7
CC(N=c1ccccn1C(=O)Nc1cccc(C(F)(F)F)c1)c1ccco1 (stereo unspecified)	KCNQ1 block 9
CCc1nc(SCC(=O)N2CC(=O)Nc3ccccc32)c2c(C)c(C)sc2n1	none
CC(C)[C@H](NC(=O)N1CCn2c1nc1ccccc12)C(=O)N[C@@H](C(=O)O)c1ccccc1	none
CN(Cc1ccccc1)C(=O)COc1cc(Cl)ccc1Cl	none
COc1ccc(N(CC(=O)Nc2cccc(C(C)=O)c2)S(=O)(=O)c2ccc(NC(C)=O)cc2)cc1	none
O=C(c1ccc2c(=O)n3c(nc2c1)CCCCC3)N1CCN(c2ccccc2F)CC1	none
Cc1cccc2sc(NC(=O)C3CCN(S(=O)(=O)c4cc([N+](=O)[O-])ccc4Cl)CC3)nc12	KCNQ1 block 11
CCOC(=O)C1=C(CSc2nc3c(cc2C#N)CCC3)OC(N)=C(C#N)C1c1ccccc1 (stereo unspecified)	KCNK9 block -6.7
CCOc1ccc(/C=C2\CCCc3c2nc2ccccc2c3C(=O)O)cc1OC	KCNQ1 block 19
CCOc1ccc(S(=O)(=O)/N=C(/Nc2ccc(C(C)=O)cc2)c2ccccc2)cc1	none (no result: KCNQ1 block, KCNK9 block, KCNQ1 pot, hERG rescue)
CN1CCN(Cc2cc(=O)oc3cc4c(cc23)CCC4)CC1	none
O=C(Oc1c(Br)cc([N+](=O)[O-])cc1Br)c1cccnc1	KCNQ1 block 7
CCCCCCn1c(N2CCN(c3cccc(Cl)c3)CC2)nc2c1c(=O)[nH]c(=O)n2C	KCNK9 block -7.61
CCOC(=O)CCS(=O)(=O)c1nc(-c2ccccc2)cc(C(F)(F)F)n1	none
CC1CCCCC12NC(=O)N(CC(=O)Nc1nccs1)C2=O (stereo unspecified)	none (no result: KCNQ1 block, KCNK9 block, KCNQ1 pot, hERG rescue)
Cc1cc(N/N=C/c2cccc(Cl)c2)nc(-n2nc(C)cc2C)n1	KCNK9 block -8
Cc1ccc(S(=O)(=O)N/N=C/c2cccc(OC3CSC3)c2)cc1	none
CCOc1ccc(-c2csc(/C(C#N)=C\c3ccc(O)c([N+](=O)[O-])c3)n2)cc1	KCNQ1 block 6
Cc1nc2ccccc2c2oc(C(=O)NCC3COc4ccccc4O3)cc12 (stereo unspecified)	KCNK3 block -10.2
C/C(CCc1oc2c(Br)cc(Br)cc2c1-c1ccc(C)o1)=N\O	KCNQ1 pot 15
Cc1cc(N(C)C)ccc1[N+](=O)[O-]	hERG rescue 4.7
CC(C)c1ccc(S(=O)(=O)Nc2ccc(SC(F)F)cc2)cc1	none
Cc1nn2c(NCc3ccccn3)cc(C(C)C)nc2c1-c1ccccc1	none
CCCCCNCC(=O)Nc1cc(C(F)(F)F)ccc1OCCOC	KCNK9 block -8.47
O=C(CSc1ccc([N+](=O)[O-])cn1)Nc1ccc2c(c1)OCO2	none
Cc1cc(N2CCN(C)CC2)ccc1NC(=O)c1c2c(nc3ccccc13)CCN(Cc1ccccc1)C2	none
Cc1ccc(NC(=O)c2ccc3c(c2)OCO3)cc1Cl	hERG rescue 13
CCN(C(=O)CSc1nc2cc(C(=O)O)ccc2c(=O)n1-c1ccccc1F)C1CCS(=O)(=O)C1 (stereo unspecified)	none (no result: KCNQ1 block, KCNK9 block, KCNQ1 pot, hERG rescue)
O=C(NNC(=S)Nc1ccc(Cl)cc1)c1ccccc1OC(F)F	KCNQ1 block 8
Cc1ccc(CNC(=O)Nc2ccc(OC(F)(F)F)cc2)n1C	none
C#CCOCCOCCOCCNc1nc(N2CCN(C(=O)C([C@@H](C)CC)n3cc(C(N)Cc4ccc(O)cc4)nn3)CC2)nc(N2CCN(C(=O)[C@H](CCC(=O)O)n3cc(C(N)CC(C)C)nn3)CC2)n1 (stereo partly specified)	KCNQ1 pot 24
Cc1ccc(C2(C(F)(F)F)NC(=O)N3N=C4CCCCCN4C3=C2C#N)cc1 (stereo unspecified)	none
COc1cc(NS(=O)(=O)c2ccc(NC(=S)NC(=O)c3sc4cc(F)ccc4c3Cl)cc2)nc(OC)n1	none
CC(Nc1ncnc2sccc12)c1ccccc1 (stereo unspecified)	none
COC(=O)c1ccccc1NC(=O)CSc1nc(NC(=O)c2ccccc2)c2c(C)c(C)oc2n1	KCNK3 block -10
O=C(Nc1ccc(C(=O)N2CCCCC2)cc1)C1CCC1	none (no result: KCNQ1 block, KCNK9 block, KCNQ1 pot, hERG rescue)
CC(C)Cc1ccc(C(C)C(=O)Nc2ccc(O)cc2)cc1 (stereo unspecified)	KCNQ1 pot 10
C=CCn1c(O)c(N=NC(=S)Nc2cccc(C)c2)c2ccccc21	KCNQ1 pot 40, hERG rescue 19
COc1ccccc1/C=C/C(=O)OCC(=O)NCc1ccc2c(c1)OCO2	none (no result: KCNQ1 block, KCNK9 block, KCNQ1 pot, hERG rescue)
COc1ccc(C(C(=O)NC2CCCCC2)N(Cc2ccco2)C(=O)c2snc(C(N)=O)c2N)cc1 (stereo unspecified)	KCNQ1 block 9
CC(=O)C[C@H]1c2cc(C(F)(F)F)ccc2S(=O)(=O)N1Cc1ccccc1	KCNQ1 pot 9
CCN1C(=O)c2ccc(C(=O)NCc3ccco3)cc2C1=O	none
O=S(=O)(NCC(c1ccco1)N1CCN(c2ccccc2)CC1)c1ccc(F)cc1 (stereo unspecified)	none
CC(=O)c1c(N2CCCC2)[nH]c(-c2ccccc2)nc1=S	KCNQ1 pot 9, hERG rescue 7.3
O=C(CSc1ncnc2c1cnn2-c1ccc(Cl)cc1)NCc1ccc2c(c1)OCO2	hERG rescue 4.7
COc1ccccc1C(=O)NNC(=O)C(=O)Nc1ccc(C)cc1	hERG rescue 47
COc1ccccc1C(=O)NNC(=S)Nc1ccccc1	none
C=CCn1c(COc2ccccc2)nnc1SCc1ccc(C#N)cc1	none
O=c1c2cc(Cl)ccc2nc(-c2ccc([N+](=O)[O-])cc2)n1O	KCNQ1 pot 13, hERG rescue 21
O=[N+]([O-])c1cc([N+](=O)[O-])c2oc(-c3ccccc3)c(Br)c2c1O	KCNQ1 block 8
COCCC(=O)N1CCC(Oc2ccc(C(=O)NCCc3ccccn3)cc2)CC1	none
O=C(COc1ccccc1)N(Cc1ccco1)c1ccc(O)cc1	none
CC(Sc1n[nH]c(N)n1)C(=O)NC1CCCCC1C (stereo unspecified)	KCNQ1 pot 8
O=C(Nc1ccc(C(=O)O)cc1)Nc1cccc([N+](=O)[O-])c1	KCNQ1 block 7
CCCN(Cc1ccccc1)C(=S)NC(=O)c1ccccc1[N+](=O)[O-]	hERG rescue 29.0
O=C1ON=C(c2ccccc2)/C1=C/c1ccco1	KCNQ1 block 7
COc1cc(/C=C2\SC(=S)N(NC(=O)c3ccccc3O)C2=O)ccc1O	KCNQ1 block 6
Cc1ccc(C)c(N2CCN(S(=O)(=O)c3ccc(-c4cc(C)no4)s3)CC2)c1	none
Cn1nc(-c2ccc(Cl)cc2)nc2c(=O)n(C)c(=O)nc1-2	KCNQ1 pot 9 (no result: KCNK3 block)
CCCCC(=O)Nc1cc(C)c(NC(=O)c2ccco2)cn1	hERG rescue 5.5
S=c1nc(C2CCCCC2)n(-c2ccccc2)[nH]1	KCNQ1 pot 40, hERG rescue 11
O=C1NC[C@H](Cc2ccccc2)N(C[C@H]2CCCN2C[C@H](Cc2ccccc2)N2C[C@H](Cc3ccccc3)N(CC3CCCCCC3)C(=O)C2=O)C1=O	KCNK3 block -9 (no result: KCNQ1 block, KCNK9 block, KCNQ1 pot, hERG rescue)
COCCN1Cc2cccc(C(=O)Nc3ccc(-c4nc5ccccc5[nH]4)cc3)c2C1=O	none
COc1ccc(C(C(=O)NC2CCCC2)N(Cc2ccco2)C(=O)c2snc(C(N)=O)c2N)cc1OC (stereo unspecified)	none
